Test results reported in ChEMBL document CHEMBL4689842, “EUbOPEN Chemogenomics Library wave 1” (2021).
Several values for one entry are separate records, joined by “and”; a condition that tells them apart may be missing. Equal entries are not always repeated.

System: Fibroblast
Test: Multiplex assay against human fibroblast
Type: toxicity, cell-based
Outline: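 Live cells were stained at seeding with Hoechst33342, BioTracker Green Microtubule Cytoskeleton Dye, MitoTracker Red and Annexin V Alexa Fluor 680. Following compound addition, they were imaged on a CQ1 microscope at 37°C and 5% CO2 and gated by CellPathfinder machine learning into Hoechst high-intensity objects or normal cells, with normal cells split into healthy, pyknosed or fragmented nuclei and pyknosed cells into mitotic or apoptotic. Tubulin, mitochondrial-mass and membrane-permeability phenotypes are per cents of healthy-nucleus cells.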

[1] = 12 h, 10 µM, compound concentration 10 uM, replicate 1
[2] = 12 h, 10 µM, compound concentration 10 uM, replicate 2
[3] = 24 h, 10 µM, compound concentration 10 uM, replicate 1
[4] = 24 h, 10 µM, compound concentration 10 uM, replicate 2
[5] = 12 h, 1 µM, compound concentration 1 uM, replicate 1
[6] = 12 h, 1 µM, compound concentration 1 uM, replicate 2
[7] = 24 h, 1 µM, compound concentration 1 uM, replicate 1
[8] = 24 h, 1 µM, compound concentration 1 uM, replicate 2
[9] = 48 h, 1 µM, compound concentration 1 uM, replicate 1
[10] = 48 h, 1 µM, compound concentration 1 uM, replicate 2
[11] = 48 h, 10 µM, compound concentration 10 uM, replicate 1
[12] = 48 h, 10 µM, compound concentration 10 uM, replicate 2

CCN(CC)S(=O)(=O)Nc1cccc(-c2ccc3c(NC(=O)C4CC4)n[nH]c3c2)c1
Population Apoptotic (%) [1]: 81%
Population Fragmented Nuclei (%) [1]: 23% and 19%
Population Healthy Nuclei (%) [1]: 64% and 56%
Population Hoechst High Intensity Objects (%) [1]: 13% and 11%
Population Membrane Permeable-Phenotype (%) [1]: 9% and 5%
Population Mitochondria Different-Phenotype (%) [1]: 2% and 6%
Population Mitotic Cells (%) [1]: 18%
Population Normal (%) [1]: 86% and 88%
Population Pyknosed Nuclei (%) [1]: 11% and 23%
Population Tubulin-Different-Phenotype (%) [1]: 5% and 7%
Total Cell Count [1]: 220 and 309
Population Apoptotic (%) [2]: 66% and 40%
Population Fragmented Nuclei (%) [2]: 72% and 55%
Population Healthy Nuclei (%) [2]: 17% and 34%
Population Hoechst High Intensity Objects (%) [2]: 48% and 35%
Population Membrane Permeable-Phenotype (%) [2]: 20% and 11%
Population Mitotic Cells (%) [2]: 33% and 60%
Population Normal (%) [2]: 51% and 65%
Population Pyknosed Nuclei (%) [2]: 10% and 9%
Population Tubulin-Different-Phenotype (%) [2]: 20% and 11%
Total Cell Count [2]: 56 and 80
Population Apoptotic (%) [3]: 77% and 62%
Population Fragmented Nuclei (%) [3]: 22% and 19%
Population Healthy Nuclei (%) [3]: 66% and 62%
Population Hoechst High Intensity Objects (%) [3]: 13% and 11%
Population Membrane Permeable-Phenotype (%) [3]: 6% and 4%
Population Mitochondria Different-Phenotype (%) [3]: 0% and 8%
Population Mitotic Cells (%) [3]: 22% and 38%
Population Normal (%) [3]: 86% and 88%
Population Pyknosed Nuclei (%) [3]: 10% and 18%
Population Tubulin-Different-Phenotype (%) [3]: 0% and 11%
Total Cell Count [3]: 238 and 311
Population Fragmented Nuclei (%) [4]: 51% and 63%
Population Healthy Nuclei (%) [4]: 35% and 23%
Population Hoechst High Intensity Objects (%) [4]: 31% and 42%
Population Membrane Permeable-Phenotype (%) [4]: 10% and 28%
Population Normal (%) [4]: 68% and 57%
Population Pyknosed Nuclei (%) [4]: 12% and 13%
Total Cell Count [4]: 79 and 52

CNc1cc(Oc2cc(C(=O)Nc3cc(N4CCN(C)CC4)cc(C(F)(F)F)c3)ccc2C)ncn1
Population Apoptotic (%) [5]: 61%
Population Fragmented Nuclei (%) [5]: 31%
Population Healthy Nuclei (%) [5]: 39%
Population Hoechst High Intensity Objects (%) [5]: 9%
Population Membrane Permeable-Phenotype (%) [5]: 25%
Population Mitochondria Different-Phenotype (%) [5]: 17%
Population Mitotic Cells (%) [5]: 38%
Population Normal (%) [5]: 90%
Population Pyknosed Nuclei (%) [5]: 29%
Population Tubulin-Different-Phenotype (%) [5]: 53%
Total Cell Count [5]: 147
Population Apoptotic (%) [6]: 54%
Population Fragmented Nuclei (%) [6]: 10%
Population Healthy Nuclei (%) [6]: 73%
Population Hoechst High Intensity Objects (%) [6]: 2%
Population Membrane Permeable-Phenotype (%) [6]: 10%
Population Mitochondria Different-Phenotype (%) [6]: 60%
Population Mitotic Cells (%) [6]: 45%
Population Normal (%) [6]: 97%
Population Pyknosed Nuclei (%) [6]: 16%
Population Tubulin-Different-Phenotype (%) [6]: 52%
Total Cell Count [6]: 56
Population Apoptotic (%) [1]: 54%
Population Fragmented Nuclei (%) [1]: 27%
Population Healthy Nuclei (%) [1]: 26%
Population Hoechst High Intensity Objects (%) [1]: 18%
Population Membrane Permeable-Phenotype (%) [1]: 37%
Population Mitochondria Different-Phenotype (%) [1]: 45%
Population Mitotic Cells (%) [1]: 45%
Population Normal (%) [1]: 81%
Population Pyknosed Nuclei (%) [1]: 46%
Population Tubulin-Different-Phenotype (%) [1]: 65%
Total Cell Count [1]: 186
Population Apoptotic (%) [2]: 73%
Population Fragmented Nuclei (%) [2]: 24%
Population Healthy Nuclei (%) [2]: 13%
Population Hoechst High Intensity Objects (%) [2]: 33%
Population Membrane Permeable-Phenotype (%) [2]: 58%
Population Mitochondria Different-Phenotype (%) [2]: 66%
Population Mitotic Cells (%) [2]: 26%
Population Normal (%) [2]: 66%
Population Pyknosed Nuclei (%) [2]: 61%
Population Tubulin-Different-Phenotype (%) [2]: 66%
Total Cell Count [2]: 70
Population Apoptotic (%) [7]: 61%
Population Fragmented Nuclei (%) [7]: 30%
Population Healthy Nuclei (%) [7]: 38%
Population Hoechst High Intensity Objects (%) [7]: 11%
Population Membrane Permeable-Phenotype (%) [7]: 16%
Population Mitochondria Different-Phenotype (%) [7]: 10%
Population Mitotic Cells (%) [7]: 38%
Population Normal (%) [7]: 88%
Population Pyknosed Nuclei (%) [7]: 30%
Population Tubulin-Different-Phenotype (%) [7]: 71%
Total Cell Count [7]: 163
Population Apoptotic (%) [8]: 50%
Population Fragmented Nuclei (%) [8]: 16%
Population Healthy Nuclei (%) [8]: 63%
Population Hoechst High Intensity Objects (%) [8]: 6%
Population Membrane Permeable-Phenotype (%) [8]: 13%
Population Mitochondria Different-Phenotype (%) [8]: 68%
Population Mitotic Cells (%) [8]: 50%
Population Normal (%) [8]: 93%
Population Pyknosed Nuclei (%) [8]: 19%
Population Tubulin-Different-Phenotype (%) [8]: 51%
Total Cell Count [8]: 58
Population Apoptotic (%) [3]: 80%
Population Fragmented Nuclei (%) [3]: 34%
Population Healthy Nuclei (%) [3]: 19%
Population Hoechst High Intensity Objects (%) [3]: 18%
Population Membrane Permeable-Phenotype (%) [3]: 15%
Population Mitochondria Different-Phenotype (%) [3]: 57%
Population Mitotic Cells (%) [3]: 19%
Population Normal (%) [3]: 81%
Population Pyknosed Nuclei (%) [3]: 45%
Population Tubulin-Different-Phenotype (%) [3]: 76%
Total Cell Count [3]: 163
Population Apoptotic (%) [4]: 76%
Population Fragmented Nuclei (%) [4]: 16%
Population Healthy Nuclei (%) [4]: 23%
Population Hoechst High Intensity Objects (%) [4]: 48%
Population Membrane Permeable-Phenotype (%) [4]: 80%
Population Mitochondria Different-Phenotype (%) [4]: 80%
Population Mitotic Cells (%) [4]: 23%
Population Normal (%) [4]: 51%
Population Pyknosed Nuclei (%) [4]: 60%
Population Tubulin-Different-Phenotype (%) [4]: 80%
Total Cell Count [4]: 76
Population Apoptotic (%) [9]: 84%
Population Fragmented Nuclei (%) [9]: 37%
Population Healthy Nuclei (%) [9]: 43%
Population Hoechst High Intensity Objects (%) [9]: 15%
Population Membrane Permeable-Phenotype (%) [9]: 12%
Population Mitochondria Different-Phenotype (%) [9]: 10%
Population Mitotic Cells (%) [9]: 16%
Population Normal (%) [9]: 84%
Population Pyknosed Nuclei (%) [9]: 19%
Population Tubulin-Different-Phenotype (%) [9]: 65%
Total Cell Count [9]: 150
Population Apoptotic (%) [10]: 60%
Population Fragmented Nuclei (%) [10]: 43%
Population Healthy Nuclei (%) [10]: 52%
Population Hoechst High Intensity Objects (%) [10]: 23%
Population Mitochondria Different-Phenotype (%) [10]: 3%
Population Mitotic Cells (%) [10]: 40%
Population Normal (%) [10]: 76%
Population Pyknosed Nuclei (%) [10]: 4%
Population Tubulin-Different-Phenotype (%) [10]: 49%
Total Cell Count [10]: 158
Population Apoptotic (%) [11]: 75%
Population Fragmented Nuclei (%) [11]: 59%
Population Healthy Nuclei (%) [11]: 10%
Population Hoechst High Intensity Objects (%) [11]: 30%
Population Membrane Permeable-Phenotype (%) [11]: 36%
Population Mitochondria Different-Phenotype (%) [11]: 54%
Population Mitotic Cells (%) [11]: 24%
Population Normal (%) [11]: 69%
Population Pyknosed Nuclei (%) [11]: 30%
Population Tubulin-Different-Phenotype (%) [11]: 72%
Total Cell Count [11]: 155
Population Apoptotic (%) [12]: 100%
Population Fragmented Nuclei (%) [12]: 84%
Population Healthy Nuclei (%) [12]: 11%
Population Hoechst High Intensity Objects (%) [12]: 34%
Population Membrane Permeable-Phenotype (%) [12]: 20%
Population Mitochondria Different-Phenotype (%) [12]: 80%
Population Mitotic Cells (%) [12]: 0%
Population Normal (%) [12]: 65%
Population Pyknosed Nuclei (%) [12]: 4%
Population Tubulin-Different-Phenotype (%) [12]: 80%
Total Cell Count [12]: 67
